Experimental findings from ChEMBL document CHEMBL1157584, “Discovery of 4-amino-1-(7H-pyrrolo[2,3-d]pyrimidin-4-yl)piperidine-4-carboxamides as selective, orally active inhibitors of protein kinase B (Akt)” (J Med Chem, 2010) are described below.

≈ marks a conversion by molar mass, not a printed value.

Usually solubility stands for how much of the substance goes into solution per volume. The bioavailability is the share of a dose that reaches the circulation, judged against a reference dose that is usually intravenous. A lower bioavailability goes with little systemic uptake. For orientation: Vdss means the apparent volume that relates the amount in the body to the concentration in plasma or blood. A low value points to little distribution into tissue.

Data set [1] in a line: Solubility in aqueous buffer at pH 6.5. In kind it is physicochemical.
Data set [2] has as its system Mus musculus. The data set is described as follows: Plasma clearance in mouse at 25 mg/kg, iv. In kind it is ADME, organism-based. Particulars: in vivo. More on the design: dose 25 mg/kg, route intravenous.
A short description of data set [3]: Solubility in aqueous buffer at pH 7.0. In kind it is physicochemical.
The subject of data set [4] is Mus musculus. The data set is described as follows: Half life in mouse at 10 mg/kg, iv. In kind it is ADME, organism-based. Also noted: dose 10 mg/kg, route intravenous. To be noted: in vivo.
Data set [5] deals with Mus musculus. The data set is described as follows: Plasma clearance in mouse at 10 mg/kg, iv. In kind it is ADME, organism-based. More on the design: dose 10 mg/kg, route intravenous. Particulars: in vivo.
A short description of data set [6]: Oral bioavailability in mouse at 10 mg/kg. The format is ADME, organism-based. To be noted: in vivo.
The test system of data set [7] is Mus musculus. The data set is described as follows: Volume of distribution at steady state in mouse at 10 mg/kg, iv. In kind it is ADME, organism-based. More on the design: dose 10 mg/kg, route intravenous. Particulars: in vivo. In a few lines: (§1)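 Mice received a single iv dose, and plasma drug levels were followed over time. Pharmacokinetic parameters, including Vss in L, were fitted to model 201 with default settings.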

A short description of data set [8]: Drug level in CrTac:Ncr-Fox1 (nu) athymic mouse tumor bearing human U87MG cells at 200 mg/kg, po single dose after 4 hrs. To be noted: read-out: Drug uptake. More on the design: dose 200 mg/kg, route oral. In kind it is ADME, organism-based, Neoplasm, U-87MG ATCC. Summed up: (§2)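 U87MG xenograft-bearing athymic mice given a single oral dose of 200 mg/kg. Compound levels measured in plasma and tumor samples 4 h after dosing.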

The nature of data set [9]: Plasma concentration in CrTac:Ncr-Fox1 (nu) athymic mouse bearing human U87MG cells at 200 mg/kg, po single dose after 4 hrs. In kind it is ADME, organism-based, U-87MG ATCC. Also noted: dose 200 mg/kg, route oral. In a few lines: as §2
A short description of data set [10]: Oral bioavailability in mouse at 5 mg/kg. The format is ADME, organism-based. Particulars: in vivo.
Data set [11] deals with Mus musculus. As to the kind of experiment: Plasma clearance in mouse at 5 mg/kg, iv. Particulars: in vivo. The format is ADME, organism-based. More on the design: dose 5 mg/kg, route intravenous.
For data set [12], the system named is Mus musculus. The data set is described as follows: Volume of distribution at steady state in mouse at 5 mg/kg, iv. In kind it is ADME, organism-based. More on the design: dose 5 mg/kg, route intravenous. Particulars: in vivo. In a few lines: as §1
For data set [13], the system named is Mus musculus. As to the kind of experiment: Half life in mouse at 5 mg/kg, iv. In kind it is ADME, organism-based. More on the design: dose 5 mg/kg, route intravenous. To be noted: in vivo.

As to `NC1(Cc2ccc(Cl)cc2)CCN(c2ncnc3[nH]ccc23)CC1`, the solubility in [1] was 260 µg/mL (≈ 761 µM); in [3] it was “Insoluble”. The CL in the data set with Mus musculus [2] is 0.33 L/h.

In turn, `CC(C)(C)c1ccc(CC2(N)CCN(c3ncnc4[nH]ccc34)CC2)cc1` gave a t1/2 in the data set on Mus musculus [4] of 47.4 min. In the data set on Mus musculus [5], this compound returned a CL of 0.31 L/h. In addition, the bioavailability in data set [6] was less than 1%. For the same compound, in the data set with Mus musculus [7], the Vdss is 0.27 L.

In the case of `NC1(C(=O)NCc2ccc(Cl)cc2)CCN(c2ncnc3[nH]ccc23)CC1`, the concentration at 4 h in data set [8] turned out to be 43 µM; in data set [9], 20 µM. The compound further yielded a bioavailability in [10] of 58%. This compound also had a CL in the data set on Mus musculus [11] of 0.08 L/h. In addition, the Vdss in the data set with Mus musculus [12] was found to be 0.06 L. The t1/2 in the data set on Mus musculus [13] amounted to 54 min.
